According to ChEMBL document CHEMBL1147771, “Synthesis and antibacterial activity of 9-substituted minocycline derivatives” (2006):
Values after ≈ are worked out from the molar mass of the structure shown.

How the values were obtained:
Assay type in all cases: functional
Staphylococcus aureus [1] = assay: Antibacterial activity against Staphylococcus aureus Smith
In short: (§1)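 MICs determined by agar dilution.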

Staphylococcus aureus [2] = assay: Antibacterial activity against Staphylococcus aureus UBMS 88-7 carrying the tetK-resistant determinant
In short: (§2)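 Antibacterial activity determined by agar dilution.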

Staphylococcus aureus [3] = assay: Antibacterial activity against Staphylococcus aureus UBMS 90-2 carrying tetM-resistant determinant; in short: as §2
Staphylococcus aureus [4] = assay: Antibacterial activity against Staphylococcus aureus UBMS 90-3; in short: as §1
Escherichia coli [5] = assay: Antibacterial activity against Minocylcine sensitive Escherichia coli 89-2; in short: as §1
Staphylococcus aureus [6] = assay: Antibacterial activity against Staphylococcus aureus UBMS 90-1 carrying tetM-resistant determinant; in short: as §2
Enterococcus faecalis = assay: Antibacterial activity against Enterococcus faecalis ATCC 29212; in short: as §1
Escherichia coli [7] = assay: Antibacterial activity against Escherichia coli UBMS 88-1 carrying tetB-resistant determinant; in short: as §2
Escherichia coli [8] = assay: Antibacterial activity against Minocycline sensitive Escherichia coli 88-2; in short: as §1
Escherichia coli [9] = assay: Antibacterial activity against Escherichia coli UBMS 89-1 carrying tetM-resistant determinant; in short: as §2
Escherichia coli [10] = assay: Antibacterial activity against Minocycline sensitive Escherichia coli 90-5; in short: as §2
Escherichia coli [11] = assay: Antibacterial activity against Escherichia coli UBMS 90-4 carrying tetM-resistant determinant; in short: as §2

| SMILES | MIC (Staphylococcus aureus [1]) | MIC (Staphylococcus aureus [2]) | MIC (Staphylococcus aureus [3]) | MIC (Staphylococcus aureus [4]) | MIC (Escherichia coli [5]) | MIC (Staphylococcus aureus [6]) | MIC (Enterococcus faecalis) | MIC (Escherichia coli [7]) | MIC (Escherichia coli [8]) | MIC (Escherichia coli [9]) | MIC (Escherichia coli [10]) | MIC (Escherichia coli [11]) |
| --- | --- | --- | --- | --- | --- | --- | --- | --- | --- | --- | --- | --- |
| Cc1ccccc1C(=O)Nc1cc(N(C)C)c2c(c1O)C(O)=C1C(=O)[C@]3(O)C(O)=C(C(N)=O)C(=O)[C@@H](N(C)C)C3CC1C2 (some centres undefined) | 1 µg/mL (≈ 1.69 µM) | 4 µg/mL (≈ 6.77 µM) | 2 µg/mL (≈ 3.39 µM) | 1 µg/mL (≈ 1.69 µM) | > 32 µg/mL | 8 µg/mL (≈ 13.5 µM) | 2 µg/mL (≈ 3.39 µM) | 2 µg/mL (≈ 3.39 µM) | > 32 µg/mL | – | – | – |
| CN(C)c1cc(NC(=O)c2ccccc2)c(O)c2c1CC1CC3[C@H](N(C)C)C(=O)C(C(N)=O)=C(O)[C@@]3(O)C(=O)C1=C2O (some centres undefined) | 1 µg/mL (≈ 1.73 µM) | 8 µg/mL (≈ 13.9 µM) | 4 µg/mL (≈ 6.94 µM) | 1 µg/mL (≈ 1.73 µM) | > 32 µg/mL | 4 µg/mL (≈ 6.94 µM) | 4 µg/mL (≈ 6.94 µM) | > 32 µg/mL | > 32 µg/mL | – | – | – |
| CN(C)c1cc(NC(=O)c2cccs2)c(O)c2c1CC1CC3[C@H](N(C)C)C(=O)C(C(N)=O)=C(O)[C@@]3(O)C(=O)C1=C2O (some centres undefined) | 2 µg/mL (≈ 3.43 µM) | 32 µg/mL (≈ 54.9 µM) | 4 µg/mL (≈ 6.87 µM) | 2 µg/mL (≈ 3.43 µM) | > 32 µg/mL | 4 µg/mL (≈ 6.87 µM) | 8 µg/mL (≈ 13.7 µM) | > 32 µg/mL | > 32 µg/mL | > 32 µg/mL | – | – |
| CN(C)c1ccc(C(=O)Nc2cc(N(C)C)c3c(c2O)C(O)=C2C(=O)[C@]4(O)C(O)=C(C(N)=O)C(=O)[C@@H](N(C)C)C4CC2C3)cc1 (some centres undefined) | 4 µg/mL (≈ 6.45 µM) | 16 µg/mL (≈ 25.8 µM) | 8 µg/mL (≈ 12.9 µM) | 8 µg/mL (≈ 12.9 µM) | > 32 µg/mL | 16 µg/mL (≈ 25.8 µM) | 8 µg/mL (≈ 12.9 µM) | > 32 µg/mL | > 32 µg/mL | > 32 µg/mL | – | – |
| CN(C)CCCC(=O)Nc1cc(N(C)C)c2c(c1O)C(=O)C1=C(O)[C@]3(O)C(O)=C(C(N)=O)C(=O)[C@@H](N(C)C)C3CC1C2 (some centres undefined) | 2 µg/mL (≈ 3.41 µM) | 16 µg/mL (≈ 27.3 µM) | 4 µg/mL (≈ 6.83 µM) | 2 µg/mL (≈ 3.41 µM) | – | 8 µg/mL (≈ 13.7 µM) | 4 µg/mL (≈ 6.83 µM) | > 32 µg/mL | – | – | 16 µg/mL (≈ 27.3 µM) | 16 µg/mL (≈ 27.3 µM) |
| CN(C)c1cc(NC(=O)c2cccc(C(F)(F)F)c2)c(O)c2c1CC1CC3[C@H](N(C)C)C(=O)C(C(N)=O)=C(O)[C@@]3(O)C(=O)C1=C2O (some centres undefined) | 1 µg/mL (≈ 1.55 µM) | 1 µg/mL (≈ 1.55 µM) | 1 µg/mL (≈ 1.55 µM) | 0.5 µg/mL (≈ 0.776 µM) | > 32 µg/mL | 1 µg/mL (≈ 1.55 µM) | 1 µg/mL (≈ 1.55 µM) | > 32 µg/mL | > 32 µg/mL | > 32 µg/mL | – | – |
| CN(C)c1cc(NS(C)(=O)=O)c(O)c2c1CC1CC3[C@H](N(C)C)C(=O)C(C(N)=O)=C(O)[C@@]3(O)C(=O)C1=C2O (some centres undefined) | 0.12 µg/mL (≈ 0.218 µM) | 8 µg/mL (≈ 14.5 µM) | 0.06 µg/mL (≈ 0.109 µM) | 0.12 µg/mL (≈ 0.218 µM) | 2 µg/mL (≈ 3.63 µM) | 0.25 µg/mL (≈ 0.454 µM) | 0.06 µg/mL (≈ 0.109 µM) | 8 µg/mL (≈ 14.5 µM) | 2 µg/mL (≈ 3.63 µM) | – | – | – |
| CN(C)c1cc(NS(=O)(=O)c2ccccc2)c(O)c2c1CC1CC3[C@H](N(C)C)C(=O)C(C(N)=O)=C(O)[C@@]3(O)C(=O)C1=C2O (some centres undefined) | 4 µg/mL (≈ 6.53 µM) | 4 µg/mL (≈ 6.53 µM) | 0.06 µg/mL (≈ 0.0979 µM) | 4 µg/mL (≈ 6.53 µM) | 16 µg/mL (≈ 26.1 µM) | 4 µg/mL (≈ 6.53 µM) | 0.06 µg/mL (≈ 0.0979 µM) | 16 µg/mL (≈ 26.1 µM) | 8 µg/mL (≈ 13.1 µM) | – | – | – |
| CN(C)c1cc(NC(=O)CO)c(O)c2c1CC1CC3[C@H](N(C)C)C(=O)C(C(N)=O)=C(O)[C@@]3(O)C(=O)C1=C2O (some centres undefined) | 0.5 µg/mL (≈ 0.942 µM) | > 32 µg/mL | 2 µg/mL (≈ 3.77 µM) | 1 µg/mL (≈ 1.88 µM) | – | 4 µg/mL (≈ 7.54 µM) | 32 µg/mL (≈ 60.3 µM) | > 32 µg/mL | – | – | > 32 µg/mL | > 32 µg/mL |
